Test results reported in paper PMC6287304 (Antiviral Chemistry & Chemotherapy, 2018).
Where two headings read alike, the source gives them in different places.

Assays:
HEL cells [1] = test: Cytotoxicity, alteration of cell morphology; assay type: cell-based, human
herpesviruses = test: organism not typed; assay type: cell-based; conditions: for EC50: HEL
Vaccinia virus = test: microbe, parasite or virus in culture; assay type: cell-based; conditions: for EC50: read-out: Antiviral activity EC50 Vaccinia virus
[2] = Cytostatic activity, inhibition of cell growth; assay type: cell-based, human; conditions: human, HEL cells, Cytotoxicity Cell growth (CC50), Table 3
HSV = test: Antiviral activity against HSV; assay type: cell-based, herpes simplex virus; conditions: HEL
HSV-1 TK– = test: Virus-induced cytopathicity, TK– HSV-1 KOS ACVr in HEL cells; assay type: cell-based, herpes simplex virus type 1; conditions: read-out: Antiviral activity EC50 HSV-1 TK–
HSV-2 = test: Virus-induced cytopathicity, HSV-2; assay type: cell-based, herpes simplex virus type 2; conditions: read-out: Antiviral activity EC50 HSV-2
HSV-1 = test: Virus-induced cytopathicity, HSV-1; assay type: cell-based, herpes simplex virus type 1; conditions: read-out: Antiviral activity EC50 HSV-1; Table 4; HEL cells
HEL cells [3] = test: Cytostatic activity, inhibition of cell growth; assay type: cell-based, human
TK+ VZV OKA strain = assay type: cell-based, varicella-zoster virus
TK– VZV 07-1 strain = assay type: cell-based, varicella-zoster virus
HCMV AD-169 strain = test: Virus-induced cytopathic effect, HCMV AD-169 strain in HEL cells; assay type: cell-based, human cytomegalovirus
HSV-1 mutant viruses = assay type: cell-based, herpes simplex virus type 1; conditions: Figure 2
Procedure, shortened: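 HSV-1 TK and DNA polymerase mutants were derived from the reference KOS strain and tested by CPE reduction. Confluent HEL cultures in 96-well plates were infected and incubated with varying test compound concentrations. Cytopathicity was scored once it was complete in untreated infected controls. […] Fold-resistance is EC50 mutant divided by EC50 wild-type KOS. Reference antiherpetic drugs were run alongside.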

HCMV Davis strain = test: Virus-induced cytopathic effect, HCMV Davis strain in HEL cells; assay type: cell-based, human cytomegalovirus
HCMV DNA pol = biological target: T1, HCMV DNA pol (Human cytomegalovirus, UniProt P08546); test: DNA polymerase inhibition, HCMV DNA pol; assay type: biochemical; conditions: IC50 HCMV DNA pol dGTP, calf thymus DNA, radiolabeled [3H]dGTP
T1 sequence (P08546 1-1242): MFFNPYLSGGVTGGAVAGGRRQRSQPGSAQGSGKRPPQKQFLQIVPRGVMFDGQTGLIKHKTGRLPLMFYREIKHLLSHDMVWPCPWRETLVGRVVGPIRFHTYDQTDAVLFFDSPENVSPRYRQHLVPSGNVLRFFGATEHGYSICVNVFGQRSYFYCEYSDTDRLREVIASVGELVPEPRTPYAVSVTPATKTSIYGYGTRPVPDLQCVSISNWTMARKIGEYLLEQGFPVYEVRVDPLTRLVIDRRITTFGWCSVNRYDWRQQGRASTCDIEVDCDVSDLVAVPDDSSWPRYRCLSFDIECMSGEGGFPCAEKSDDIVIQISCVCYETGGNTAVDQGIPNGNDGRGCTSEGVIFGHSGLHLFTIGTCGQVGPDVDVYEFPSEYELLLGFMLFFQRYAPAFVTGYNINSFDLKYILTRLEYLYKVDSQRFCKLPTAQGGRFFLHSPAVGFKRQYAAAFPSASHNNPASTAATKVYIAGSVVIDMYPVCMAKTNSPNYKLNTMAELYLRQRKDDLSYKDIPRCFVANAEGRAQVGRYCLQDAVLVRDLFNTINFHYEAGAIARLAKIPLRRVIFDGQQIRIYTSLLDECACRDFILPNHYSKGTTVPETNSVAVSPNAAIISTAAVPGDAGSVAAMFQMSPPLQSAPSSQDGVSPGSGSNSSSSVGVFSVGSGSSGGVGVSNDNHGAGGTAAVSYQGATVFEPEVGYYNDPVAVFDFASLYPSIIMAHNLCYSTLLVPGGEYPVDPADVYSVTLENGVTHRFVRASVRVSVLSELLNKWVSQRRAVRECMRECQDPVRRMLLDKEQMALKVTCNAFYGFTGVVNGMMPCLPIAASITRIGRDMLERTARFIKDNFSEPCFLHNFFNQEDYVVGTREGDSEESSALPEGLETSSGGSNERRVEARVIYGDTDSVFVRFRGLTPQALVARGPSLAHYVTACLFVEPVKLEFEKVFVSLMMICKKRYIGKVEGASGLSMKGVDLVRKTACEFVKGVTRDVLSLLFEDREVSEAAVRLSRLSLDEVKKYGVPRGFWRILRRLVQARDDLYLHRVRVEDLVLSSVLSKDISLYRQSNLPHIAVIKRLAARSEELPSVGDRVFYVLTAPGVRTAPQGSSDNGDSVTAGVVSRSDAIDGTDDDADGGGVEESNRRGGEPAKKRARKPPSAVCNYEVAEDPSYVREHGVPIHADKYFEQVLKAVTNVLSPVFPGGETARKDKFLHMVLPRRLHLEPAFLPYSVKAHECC
Procedure, shortened: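 Recombinant or source enzyme not specified. HCMV DNA polymerase reaction uses activated calf thymus DNA as template/primer, 100 uM of each of three unlabeled dNTPs, and 0.5 uM rate-limiting tritium-labeled dNTP ([3H]dGTP or [3H]dTTP, as competitive substrate). The diphosphate form of the test compound is added in serial dilutions, up to 100 uM.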

[4] = read-out: EC50 against VZV, HCMV, HSV-1, HSV-2, and Vaccinia virus (range)
[5] = read-out: EC50 values, replication of HSV-1, HSV-2 and TK-HSV-1 (range)

In the case of `O=c1nc(NC2CC2)c2ncn(CCOCP(=O)(O)O)c2[nH]1` [Compound 17, ((2–(6-(Cyclopropylamino)-2-oxo-2,3-dihydro-9H-purin-9-yl)ethoxy)methyl)phosphonic acid], the “Cytotoxicity Cell morphology (MCC)” value (HEL cells [1]; Table 3) is reported as >100 μM, the “activity in all assays (in words)” value (herpesviruses) is reported as “completely inactive in all assays” and the EC50 (Vaccinia virus; Orthopoxvirus vaccinia, HEL) is reported as > 100 µM.

With `O=c1[nH]c(=O)c2ncn(C[C@@H](CF)OCP(=O)(O)O)c2[nH]1` [Compound 8, (S)-(((1–(2,6-Dioxo-1,2,3,6-tetrahydro-9H-purin-9-yl)-3-fluoropropan-2-yl)oxy)methyl)phosphonic acid] the “Cytotoxicity Cell morphology (MCC)” value (HEL cells [1]; Table 1) was >329 μM and the EC50 (Vaccinia virus; Orthopoxvirus vaccinia, HEL) was > 329 µM.

In the case of `C[C@H](Cn1cnc2c(=O)[nH]c(=O)[nH]c21)OCP(=O)(O)O` [Compound 9, (R)-(((1–(2,6-Dioxo-1,2,3,6-tetrahydro-9H-purin-9-yl)propan-2-yl)oxy)methyl)phosphonic acid], the “Cytotoxicity Cell morphology (MCC)” value (HEL cells [1]; Table 1) is reported as >100 μM and the EC50 (Vaccinia virus; Orthopoxvirus vaccinia, HEL) is reported as > 100 µM.

`Nc1ccn(C[C@@H](CO)OCP(=O)(O)O)c(=O)n1` [Cidofovir, cidofovir] showed a CC50 at 3 days [2] of 170 ± 61 µM.

For `O=c1[nH]c(=O)c2ncn(CC(CO)OCP(=O)(O)O)c2[nH]1` (racemic) [Compound 5, (RS)-(((1–(2,6-Dioxo-1,2,3,6-tetrahydro-9H-purin-9-yl)-3-hydroxypropan-2-yl)oxy)methyl)phosphonic acid], the “Cytotoxicity Cell morphology (MCC)” value (HEL cells [1]; Table 1) was ≥300 μM, the “Cytotoxicity Cell morphology (MCC)” value (HEL cells [1]; Table 2) was >100 μM and the “anti-herpesvirus activity (in words)” value (herpesviruses) was “able to inhibit the replication of herpesviruses”. The EC50 (herpesviruses; [4]) was 17 to 43 µM, the EC50 (Vaccinia virus; Orthopoxvirus vaccinia, HEL) was 39 ± 27 µM and the EC50 (HSV; [5]) was 16 to 39 µM.

With “4,4,5,5,6,6,7,7,8,8,9,9,10,10,11,11,11-Heptadecafluoroundecyl hydrogen ((2–(2,6-dioxo-1,2,3,6-tetrahydro-9H-purin-9-yl)ethoxy)methyl)phosphonate [Compound 19]” the EC50 (HSV-1 TK–; Table 4, HEL cells) was > 100 µM, the EC50 (HSV-2; Table 4, HEL cells) was > 100 µM and the “Cytotoxicity Cell morphology (MCC)” value (HEL cells [1]; Table 3) was ≥100 μM. For the same compound, the “Cytotoxicity Cell morphology (MCC)” value (HEL cells [1]; Table 4) was >100 μM, the EC50 (HSV-1) was > 100 µM and the “anti-herpesvirus activity (in words)” value (herpesviruses) was “did not display any potent anti-herpesvirus activity”. For the same compound, the EC50 (Vaccinia virus) was > 100 µM.

In the case of `O=c1[nH]c(=O)n([C@H]2C[C@H](O)[C@@H](CO)O2)cc1/C=C/Br` [Brivudin, brivudin, reference compound], the EC50 (HSV-1 TK–) is reported as 50 µM, the EC50 (HSV-2; Human alphaherpesvirus 2, HEL) is reported as 112 ± 37 µM and the “Cytotoxicity Cell morphology (MCC)” value (HEL cells [1]; Table 1) is reported as >300 μM. The “Cytotoxicity Cell morphology (MCC)” value (HEL cells [1]; Table 2) was >250 μM, the “Cytotoxicity Cell morphology (MCC)” value (HEL cells [1]; Table 3) was ≥300 μM and the CC50 at 3 days [2] was 168 ± 41 µM.

With `CCCCCCCCCCCCCCCCOCCCOP(=O)(O)COCCn1cnc2c(=O)[nH]c(=O)[nH]c21` [Compound 18, 3-(Hexadecyloxy)propyl hydrogen ((2–(2,6-dioxo-1,2,3,6-tetrahydro-9H-purin-9-yl)ethoxy)methyl)phosphonate] the “Cytotoxicity Cell morphology (MCC)” value (HEL cells [1]; Table 3) was 100 μM, the “Cytotoxicity Cell morphology (MCC)” value (HEL cells [1]; Table 4) was >100 μM and the EC50 (Vaccinia virus; Orthopoxvirus vaccinia, HEL) was > 100 µM. For the same compound, the EC50 (HSV; read-out: EC50 values against HSV-1 and HSV-2 (range)) was 1.8 to 4 µM and the “increase in cytostatic activity versus parent compound 4” value (HEL cells [3]) was 11 fold.

For `O=c1[nH]c(=O)c2ncn(C[C@@H](CO)OCP(=O)(O)O)c2[nH]1` [Compound 6, (S)-(((1–(2,6-Dioxo-1,2,3,6-tetrahydro-9H-purin-9-yl)-3-hydroxypropan-2-yl)oxy)methyl) phosphonic acid], the “Cytotoxicity Cell morphology (MCC)” value (HEL cells [1]; Table 1) was >300 μM, the “Cytotoxicity Cell morphology (MCC)” value (HEL cells [1]; Table 2) was >100 μM and the “anti-herpesvirus activity (in words)” value (herpesviruses) was “able to inhibit the replication of herpesviruses”. It also gave an EC50 (herpesviruses; [4]) of 17 to 43 µM, an EC50 (Vaccinia virus; Orthopoxvirus vaccinia, HEL) of 39 ± 27 µM and an EC50 (HSV; [5]) of 16 to 39 µM.

In the case of `Nc1nc2c(ncn2COCCO)c(=O)[nH]1` [Acyclovir, acyclovir, reference compound], the “Cytotoxicity Cell morphology (MCC)” value (HEL cells [1]; Table 2) is reported as >250 μM and the EC50 (Vaccinia virus; Orthopoxvirus vaccinia, HEL) is reported as > 250 µM.

For `O=c1[nH]c(=O)c2ncn(C[C@H](CF)OCP(=O)(O)O)c2[nH]1` [Compound 7, (R)-(((1–(2,6-Dioxo-1,2,3,6-tetrahydro-9H-purin-9-yl)-3-fluoropropan-2-yl)oxy)methyl)phosphonic acid], the “Cytotoxicity Cell morphology (MCC)” value (HEL cells [1]; Table 1) was >313 μM and the EC50 (Vaccinia virus; Orthopoxvirus vaccinia, HEL) was > 313 µM.

For `Nc1nc(O)c2ncn(COC(CO)CO)c2n1` [Ganciclovir, ganciclovir, reference compound], the “Cytotoxicity Cell morphology (MCC)” value (HEL cells [1]; Table 2) was >100 μM, the EC50 (Vaccinia virus; Orthopoxvirus vaccinia, HEL) was > 100 µM and the CC50 at 3 days [2] was ≥ 317 µM.

For `O=c1[nH]c(=O)c2ncn(CCOCP(=O)(O)O)c2[nH]1` [Compound 4, ((2–(2,6-Dioxo-1,2,3,6-tetrahydro-9H-purin-9-yl)ethoxy)methyl)phosphonic acid], the “selectivity index (ratio CC50/EC50)” value (TK+ VZV OKA strain) was 42, the “Cytotoxicity Cell morphology (MCC)” value (HEL cells [1]; Table 1) was >345 μM and the “selectivity index (ratio CC50/EC50)” value (TK– VZV 07-1 strain) was 24. The “selectivity index (ratio CC50/EC50)” value (HCMV AD-169 strain) was 11, the “change of EC50 for DNA polymerase mutant viruses” value (HSV-1 mutant viruses; HSV-1 DNA polymerase mutants, same magnitude as adefovir) was “increase in the EC50” and the “activity against viruses bearing mutations in the viral TK” value (HSV-1 mutant viruses; HSV-1 TK mutants) was “remained active”. The “anti-herpesvirus activity (in words)” value (herpesviruses) was “able to inhibit the replication of herpesviruses”, the EC50 (herpesviruses; read-out: EC50 values against VZV, HCMV, HSV-1, and HSV-2 (range)) was 2.6 to 25.6 µM and the “Antiviral activity EC50 Vaccinia virus” value (Vaccinia virus) was “lacked activity”. The EC50 (Vaccinia virus; Orthopoxvirus vaccinia, HEL) was > 345 µM, the EC50 (HSV; [5]) was 16 to 39 µM and the “selectivity index (ratio CC50/EC50)” value (HCMV Davis strain) was 13.

For `Nc1nc2c(ncn2COCCOP(=O)(O)OP(=O)(O)OP(=O)(O)O)c(=O)[nH]1` [ACV-TP, acyclovir triphosphate], the IC50 (HCMV DNA pol) was 0.77 ± 0.04 µM.
